Results published in ChEMBL document CHEMBL1155438, “Design and syntheses of permethyl ningalin B analogues: potent multidrug resistance (MDR) reversal agents of cancer cells” (J Med Chem, 2010).
The source made the active and inactive calls. No cut-off for these calls is given here.

Tests used:
[1] = Cytotoxicity against multidrug-resistant human LCC-6 cells after 3 days by MTS assay; type: cell-based; settings: LCC-6, 72 h
[2] = target: T1, ATP-dependent translocase ABCB1 (Homo sapiens, UniProt P08183); experiment: Inhibition of P-gp-mediated paclitaxel-resistance in P-glycoprotein-expressing human LCC-6 cells assessed as fold decrease in paclitaxel IC50 for cytotoxic activity at 1 uM after 5 days by MTS assay relative to control; type: cell-based; settings: lcc-6, 120 h
How it was run: (§1)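 ABCB1-transfected LCC6MDR cells (6000 per well) given serial paclitaxel, doxorubicin or vincristine with or without 1 μM modulator for 5 days at 37 °C. MTS/PMS added for 2 h, absorbance 490 nm. IC50 from dose-response curves. RF = IC50 without modulator / IC50 with modulator; mean ± SEM.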

L929 = experiment: Cytotoxicity against mouse L929 cells after 3 days by MTS assay; type: cell-based; settings: L929, 72 h
[3] = Cytotoxicity against wild type human LCC-6 cells after 3 days by MTS assay; type: cell-based; settings: LCC-6, 72 h
[4] = Noncompetitive inhibition of P-gp-mediated doxorubicin transport in multidrug-resistant human LCC-6 cells after 150 mins by dixon plot analysis; type: cell-based
How it was run: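 LCC6MDR cells (1 × 10⁶) incubated with doxorubicin at 1.5, 4.4, 13.3 or 40 μM and modulator at 0, 0.5, 1 or 2 μM for 150 min at 37 °C. Lysis and fluorescence done as in the accumulation assay. Ki taken from a Dixon plot of reciprocal retention rate vs modulator concentration. Slope replot vs 1/[doxorubicin] used to assign mechanism. Two to four experiments.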

[5] = target: T1, ATP-dependent translocase ABCB1; experiment: Inhibition of P-gp-mediated doxorubicin-resistance in P-glycoprotein-expressing human LCC-6 cells assessed as increase in intracellular doxorubicin accumulation at 3 uM after 150 mins by spectrofluorimetry relative to control; type: cell-based; settings: lcc-6, 2.5 h
How it was run: (§2)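 Cells (1 × 10⁶ LCC6 or LCC6MDR) incubated with 20 μM doxorubicin plus modulator for 150 min at 37 °C; 0.4% DMSO as negative control. Cells washed in cold PBS pH 7.4 and lysed in 0.75 M HCl/0.2% Triton X-100 in isopropanol. Supernatant doxorubicin fluorescence read at ex 460/em 610 nm. Duplicate, repeated twice; mean ± SEM.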

[6] = target: T1, ATP-dependent translocase ABCB1; experiment: Inhibition of P-gp-mediated vincristine-resistance in P-glycoprotein-expressing human LCC-6 cells assessed as fold decrease in vincristine IC50 for cytotoxic activity at 1 uM after 5 days by MTS assay; type: cell-based; settings: lcc-6, 120 h; how it was run: as §1
LCC-6 = experiment: Increase in doxorubicin concentration in wild type human LCC-6 cells at 3 uM after 150 mins by spectrofluorimetry; type: functional, cell-based; how it was run: as §2
[7] = target: T1, ATP-dependent translocase ABCB1; experiment: Inhibition of P-gp-mediated doxorubicin-resistance in P-glycoprotein-expressing human LCC-6 cells assessed as increase in intracellular doxorubicin accumulation at 8 to 16 uM after 150 mins by spectrofluorimetry; type: cell-based; settings: lcc-6, 2.5 h; how it was run: as §2
[8] = target: T1, ATP-dependent translocase ABCB1; experiment: Inhibition of P-gp-mediated doxorubicin-resistance in P-glycoprotein-expressing human LCC-6 cells assessed as increase in intracellular doxorubicin accumulation at 0.25 to 3 uM after 150 mins by spectrofluorimetry; type: cell-based; settings: lcc-6, 2.5 h; how it was run: as §2
[9] = target: T1, ATP-dependent translocase ABCB1; experiment: Inhibition of P-gp-mediated doxorubicin-resistance in P-glycoprotein-expressing human LCC-6 cells assessed as fold decrease in doxorubicin IC50 for cytotoxic activity at 1 uM after 5 days by MTS assay; type: cell-based; settings: lcc-6, 120 h; how it was run: as §1
[10] = target: T1, ATP-dependent translocase ABCB1; experiment: Inhibition of P-gp-mediated paclitaxel-resistance in P-glycoprotein-expressing human LCC-6 cells assessed as fractional inhibitory concentration index at 0.5 uM after 5 days by MTS assay in presence of 1-(3,4,5-Trimethoxybenzyl)-3,4-bis(3,4-dimethoxyphenyl)-1H-pyrrole-2,5-dione; type: cell-based; settings: lcc-6, 120 h
How it was run: (§3)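 LCC6MDR cells (6000 per well) given two modulators at 0.5 μM each, with serial paclitaxel, doxorubicin or vincristine, for 5 days at 37 °C. IC50 by MTS absorbance at 490 nm. FIC values come from IC50 relative to each modulator alone at 1 μM, and FICI is the sum (modified Chou–Talalay). Synergy: FICI ≤0.5; additive: 0.5–4; antagonism: >4.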

[11] = target: T1, ATP-dependent translocase ABCB1; experiment: Inhibition of P-gp-mediated doxorubicin-resistance in P-glycoprotein-expressing human LCC-6 cells assessed as fractional inhibitory concentration index at 0.5 uM after 5 days by MTS assay in presence of 1-(3,4,5-Trimethoxybenzyl)-3,4-bis(3,4-dimethoxyphenyl)-1H-pyrrole-2,5-dion; type: cell-based; settings: lcc-6, 120 h; how it was run: as §3
[12] = target: T1, ATP-dependent translocase ABCB1; experiment: Inhibition of P-gp-mediated vincristine-resistance in P-glycoprotein-expressing human LCC-6 cells assessed as fractional inhibitory concentration index at 0.5 uM after 5 days by MTS assay in presence of 1-(3,4,5-Trimethoxybenzyl)-3,4-bis(3,4-dimethoxyphenyl)-1H-pyrrole-2,5-dione; type: cell-based; settings: lcc-6, 120 h; how it was run: as §3
[13] = target: T1, ATP-dependent translocase ABCB1; experiment: Inhibition of P-gp-mediated paclitaxel-resistance in P-glycoprotein-expressing human LCC-6 cells assessed as fractional inhibitory concentration index at 0.5 uM after 5 days by fraction affected plot assay in presence of 1-(3,4,5-Trimethoxybenzyl)-3,4-bis(3,4-dimethoxyphenyl)-1H-pyrrole-2,5-dione; type: cell-based; settings: lcc-6, 120 h

T1 sequence (P08183 whole entry): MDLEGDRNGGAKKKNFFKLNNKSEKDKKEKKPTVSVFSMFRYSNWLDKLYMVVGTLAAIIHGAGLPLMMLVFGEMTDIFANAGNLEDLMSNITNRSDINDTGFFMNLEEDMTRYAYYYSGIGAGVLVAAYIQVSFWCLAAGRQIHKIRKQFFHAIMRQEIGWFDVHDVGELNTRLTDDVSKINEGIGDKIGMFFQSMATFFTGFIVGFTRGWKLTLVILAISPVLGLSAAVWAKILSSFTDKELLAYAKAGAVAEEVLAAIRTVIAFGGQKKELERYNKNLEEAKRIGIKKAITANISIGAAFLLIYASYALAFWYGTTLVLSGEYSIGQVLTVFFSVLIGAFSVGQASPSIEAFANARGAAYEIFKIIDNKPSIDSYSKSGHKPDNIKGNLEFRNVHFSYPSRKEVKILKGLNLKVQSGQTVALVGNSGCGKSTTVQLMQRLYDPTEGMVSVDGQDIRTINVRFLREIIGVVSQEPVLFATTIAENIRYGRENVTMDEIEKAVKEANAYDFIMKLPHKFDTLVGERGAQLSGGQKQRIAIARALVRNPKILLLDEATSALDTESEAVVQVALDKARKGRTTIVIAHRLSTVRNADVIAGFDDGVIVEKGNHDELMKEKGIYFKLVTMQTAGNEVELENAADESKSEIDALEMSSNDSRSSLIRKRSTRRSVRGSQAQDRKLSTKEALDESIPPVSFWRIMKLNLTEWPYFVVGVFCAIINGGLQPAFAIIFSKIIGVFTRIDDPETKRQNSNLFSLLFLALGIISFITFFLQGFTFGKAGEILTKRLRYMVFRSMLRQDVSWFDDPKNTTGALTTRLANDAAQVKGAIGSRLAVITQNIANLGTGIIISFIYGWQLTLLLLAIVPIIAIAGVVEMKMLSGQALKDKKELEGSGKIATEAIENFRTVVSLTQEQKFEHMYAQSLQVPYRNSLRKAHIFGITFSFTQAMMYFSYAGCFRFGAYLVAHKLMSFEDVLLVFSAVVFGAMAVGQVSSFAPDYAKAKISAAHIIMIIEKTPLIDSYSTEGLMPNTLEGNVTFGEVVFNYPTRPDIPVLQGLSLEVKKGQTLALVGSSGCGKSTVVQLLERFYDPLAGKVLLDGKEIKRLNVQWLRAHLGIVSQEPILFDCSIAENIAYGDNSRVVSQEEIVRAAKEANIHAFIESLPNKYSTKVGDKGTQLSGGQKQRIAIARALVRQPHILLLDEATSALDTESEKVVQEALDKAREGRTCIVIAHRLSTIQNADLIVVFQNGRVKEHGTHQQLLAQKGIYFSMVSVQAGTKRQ

SMILES | IC50 [1] | fold change (FC) [2] | IC50 (L929) | IC50 [3] | further results
COc1ccc(C2=C(c3ccc(OC)c(OC)c3)C(=O)N(CC(=O)c3ccccc3)C2=O)cc1OC | > 100 µM | 3.9 | > 100 µM |  | 
COc1ccc(CN2C(=O)C(c3ccc(OC)c(OC)c3)=C(c3ccc(OC)c(OC)c3)C2=O)cc1 | > 100 µM | 9.3 | > 100 µM | > 100 µM | 
COc1ccc(C2=C(c3ccc(OC)c(OC)c3)C(=S)N(CCc3cc(OC)c(OC)c(OC)c3)C2=O)cc1OC |  | 2.8 |  |  | 
COc1ccc(C2=C(c3ccc(OC)c(OC)c3)C(=O)N(Cc3ccccc3)C2=O)cc1OC |  | 7.9 |  |  | 
COc1ccc(-c2cn(Cc3cc(OC)c(OC)c(OC)c3)c(OCc3cc(OC)c(OC)c(OC)c3)c2-c2ccc(OC)c(OC)c2)cc1OC | > 100 µM | 1.6 | > 100 µM | > 100 µM | 
COc1ccc(C2=C(c3ccc(OC)c(OC)c3)C(=O)N(Cc3cc(OC)c(OC)c(OC)c3)C2=O)cc1OC | > 100 µM | 18.2 | > 100 µM | > 100 µM | Ki [4]: 5.5 µM; fold change (FC) [5]: 3; fold change (FC) [6]: 14.6; Activity (LCC-6): inactive; Activity [7]: Not Active; Activity [8]: Active; fold change (FC) [9]: 9.5
COc1ccc(C2=C(c3ccc(OC)c(OC)c3)C(=O)N(CCc3ccccc3)C2=O)cc1OC | > 100 µM | 3.6 | > 100 µM |  | 
COc1ccc(C(=O)CN2C(=O)C(c3ccc(OC)c(OC)c3)=C(c3ccc(OC)c(OC)c3)C2=O)cc1 | 90 µM | 9.9 | > 100 µM | > 100 µM | Ki [4]: 5.4 µM; fractional inhibitory concentration index (FICI) [10]: 0.42; fractional inhibitory concentration index (FICI) [11]: 1.26; fold change (FC) [5]: 2.1; fractional inhibitory concentration index (FICI) [12]: 0.89; fold change (FC) [6]: 9.3; Activity (LCC-6): inactive; Activity [7]: Not Active; fractional inhibitory concentration index (FICI) [13]: 0.42; Activity [8]: Active; fold change (FC) [9]: 5.2
COc1ccc(C2=C(c3ccc(OC)c(OC)c3)C(=O)N(C/C=C/c3cc(OC)c(OC)c(OC)c3)C2=O)cc1OC | > 100 µM | 6.2 | > 100 µM | > 100 µM | 
COc1ccc(C2=C(c3ccc(OC)c(OC)c3)C(=O)N(CN3C(=O)C(c4ccc(OC)c(OC)c4)=C(c4ccc(OC)c(OC)c4)C3=O)C2=O)cc1OC | > 100 µM | 8 | > 100 µM | > 100 µM | 
COc1ccc(C2=C(c3ccc(OC)c(OC)c3)C(=O)N(CCc3cc(OC)c(OC)c(OC)c3)C2=O)cc1OC | > 100 µM | 4.5 | > 100 µM | > 100 µM | 
C/C=C/C[C@@H](C)C(=O)[C@H]1C(=O)N[C@@H](C(C)C)C(=O)N(C)CC(=O)N(C)[C@@H](CC(C)C)C(=O)N[C@@H](C(C)C)C(=O)N(C)[C@@H](CC(C)C)C(=O)N[C@@H](C)C(=O)N[C@H](C)C(=O)N(C)[C@@H](CC(C)C)C(=O)N(C)[C@@H](CC(C)C)C(=O)N(C)[C@@H](C(C)C)C(=O)N1C [VALSPODAR] |  | 101.8 |  |  | 
COc1ccc(C(=O)CN2C(=O)C(c3ccc(OC)c(OC)c3)=C(c3ccc(OC)c(OC)c3)C2=O)cc1OC | > 100 µM | 8.2 | > 100 µM | > 100 µM | fractional inhibitory concentration index (FICI) [10]: 2.05; fractional inhibitory concentration index (FICI) [13]: 2.05
COc1ccc(CN2C(=O)C(c3ccc(OC)c(OC)c3)=C(c3ccc(OC)c(OC)c3)C2=O)cc1OC | > 100 µM | 12.4 | > 100 µM | > 100 µM | fractional inhibitory concentration index (FICI) [10]: 2.21; fractional inhibitory concentration index (FICI) [13]: 2.21
COc1ccc(CCN2C(=O)C(c3ccc(OC)c(OC)c3)=C(c3ccc(OC)c(OC)c3)C2=O)cc1 | 18 µM | 10.7 | 21.6 µM | 32.5 µM | fractional inhibitory concentration index (FICI) [10]: 1.61; fractional inhibitory concentration index (FICI) [13]: 1.61
COc1ccc(C2=C(c3ccc(OC)c(OC)c3)C(=O)N(CCCc3cc(OC)c(OC)c(OC)c3)C2=O)cc1OC | > 100 µM | 4.7 | > 100 µM | > 100 µM | 
COc1ccc(C2=C(c3ccc(OC)c(OC)c3)C(=O)N(CCCN3C(=O)C(c4ccc(OC)c(OC)c4)=C(c4ccc(OC)c(OC)c4)C3=O)C2=O)cc1OC | > 100 µM | 5.2 | > 100 µM | > 100 µM | 
COc1ccc(C2=C(c3ccc(OC)c(OC)c3)C(=O)N(CCO)C2=O)cc1OC | 84 µM | 1.8 | > 100 µM |  | 
COc1ccc(CCN2C(=O)C(c3ccc(OC)c(OC)c3)=C(c3ccc(OC)c(OC)c3)C2=O)cc1OC | > 100 µM | 6.9 | > 100 µM | > 100 µM | 
COc1ccc(C2=C(c3ccc(OC)c(OC)c3)C(=S)N(Cc3ccccc3)C2=O)cc1OC | > 100 µM | 3.4 | > 100 µM |  | 
COc1ccc(C2=C(c3ccc(OC)c(OC)c3)C(=O)N(CCN3C(=O)C(c4ccc(OC)c(OC)c4)=C(c4ccc(OC)c(OC)c4)C3=O)C2=O)cc1OC | > 100 µM | 1.4 | > 100 µM |  | 
